Assay type in all cases: cell-based
The test system of one data set is SK-N-BE(2). Description: Cytotoxicity in human SKNBE2 cells assessed as reduction in cell viability at 0.01 to 1 uM incubated for 18 hrs by Cell Titer-Glo assay. The conditions noted are these: dose 0.01-1 µM. A digest of the protocol: (§1)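 Cells seeded at 1.5 million per 10-cm dish. Next day they were replated at 10,000 cells/well and rested 4 h. Ligand or vehicle (water, ethanol or DMSO, by ligand) was added in dose-response format in quadruplicate. After 18 h, viability was read by CellTiter-Glo luminescence. Data are mean ± s.e.m., generally representative of 2 independent experiments. One-way ANOVA versus vehicle.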

The subject of data set [1] is PC-12. Description: Cytotoxicity in rat PC-12 cells assessed as reduction in cell viability at 0.01 to 1 uM incubated for 18 hrs by Cell Titer-Glo assay. As to conditions: pc-12, 18 h, dose 0.01-1 µM. The essentials: as §1
For orientation: In ATP-based viability assays light output follows the ATP content of the culture.

The next data set relates to HEK-293T. Briefly: Cytotoxicity in human HEK293T cells assessed as reduction in cell viability at 0.01 to 1 uM incubated for 18 hrs by Cell Titer-Glo assay. The conditions noted are these: dose 0.01-1 µM. A digest of the protocol:
as §1

Another data set deals with SKNBE2. Description: Modulation of Gal4-fused VP16 expressed in SKNBE(2) cells co-transfected with UAS repoter gene assessed as increase in luciferase activity at 0.01 to 1 uM incubated for 18 hrs by luciferase reporter gene assay. As to conditions: Human alphaherpesvirus 2, filed as modulator, dose 0.01-1 µM. The essentials: (§2)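 Cells in 10-cm dishes were transfected with Gal4-VP16 expression plasmid (2 μg) plus 5xUAS-luciferase reporter (2 μg) for 18 h. They were replated at 10,000 cells/well for 4 h, then given ligand or vehicle (water, ethanol or DMSO) in quadruplicate for 18 h. Luciferase was read with Britelite Plus. Fold change is versus vehicle-treated cells, with one-way ANOVA versus vehicle.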

The test system of another data set is HEK293T. Description: Modulation of Gal4-fused VP16 expressed in HEK293T cells co-transfected with UAS repoter gene assessed as increase in luciferase activity at 0.01 to 1 uM incubated for 18 hrs by luciferase reporter gene assay. As to conditions: Human alphaherpesvirus 2, filed as modulator, dose 0.01-1 µM. A digest of the protocol: as §2
A general note: A reporter such as luciferase makes a cellular process visible.

The test system of data set [2] is PC-12. Description: Modulation of Gal4-fused VP16 expressed in PC12 cells co-transfected with UAS repoter gene assessed as increase in luciferase activity at 0.01 to 1 uM incubated for 18 hrs by luciferase reporter gene assay. As to conditions: Human alphaherpesvirus 2, filed as modulator, dose 0.01-1 µM. The essentials: as §2
The target in data set [3] is Nuclear receptor subfamily 4 group A member 2 (Homo sapiens) (UniProt P43354). Briefly: Modulation of full length human Nurr1 expressed in SKNBE(2) cells co-transfected with RXRalpha and luciferase reporter plasmid harboring NBRE response element assessed as increase in luciferase activity incubated for 18 hrs by luciferase reporter gene assay. The conditions noted are these: SKNBE2, filed as modulator, dose 0.01-1 µM. The essentials: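 SK-N-BE(2)-C cells were kept in 1:1 EMEM/F12 with 10% FBS at 37°C and 5% CO2. They were cotransfected with full-length Nurr1 (1 μg), full-length RXRα (1 μg) and 3xNBRE- or 3xNurRE-luc reporter (6 μg) for 18 h, replated at 10,000 cells/well for 4 h, and then treated with ligand or vehicle in quadruplicate for 18 h. The readout was luciferase luminescence as fold over vehicle, reported as mean ± s.e.m. (n=4) from 2 independent experiments, one-way ANOVA.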
Chain of Nuclear receptor subfamily 4 group A member 2 (Homo sapiens) (P43354 whole entry): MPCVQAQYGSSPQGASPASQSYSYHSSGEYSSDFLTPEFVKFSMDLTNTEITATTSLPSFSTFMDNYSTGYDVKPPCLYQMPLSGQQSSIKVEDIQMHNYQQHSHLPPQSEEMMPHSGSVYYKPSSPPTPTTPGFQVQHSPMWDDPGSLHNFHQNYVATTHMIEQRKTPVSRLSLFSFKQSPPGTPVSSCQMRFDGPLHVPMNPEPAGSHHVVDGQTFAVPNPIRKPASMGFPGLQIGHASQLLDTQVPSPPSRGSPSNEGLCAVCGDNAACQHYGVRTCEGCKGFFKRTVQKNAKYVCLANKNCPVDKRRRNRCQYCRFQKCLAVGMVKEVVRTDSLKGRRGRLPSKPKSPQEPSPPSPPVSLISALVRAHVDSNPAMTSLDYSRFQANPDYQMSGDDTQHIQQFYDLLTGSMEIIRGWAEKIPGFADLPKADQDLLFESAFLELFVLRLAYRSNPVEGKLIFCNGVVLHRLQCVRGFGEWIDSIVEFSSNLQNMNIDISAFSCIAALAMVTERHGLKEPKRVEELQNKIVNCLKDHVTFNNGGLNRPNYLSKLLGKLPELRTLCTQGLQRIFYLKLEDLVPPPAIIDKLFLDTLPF

Data set [4] shares this target. Briefly: Modulation of full length human Nurr1 expressed in PC12 cells co-transfected with RXRalpha and luciferase reporter plasmid harboring NurRE response element assessed as increase in luciferase activity incubated for 18 hrs by luciferase reporter gene assay. The conditions noted are these: PC-12, filed as modulator, dose 0.01-1 µM. The essentials: (§3)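 PC12 cells were grown at 37°C and 5% CO2 in […] medium with 15% horse serum and 2.5% FBS. They were transfected with full-length Nurr1 (1 μg) plus full-length RXRα (1 μg) and 3xNBRE- or 3xNurRE-luciferase reporter (6 μg) for 18 h, then replated at 10,000 cells/well for 4 h. Ligand or vehicle (water, ethanol or DMSO) was added in quadruplicate for 18 h. Luminescence was read as fold change over vehicle. Results are mean ± s.e.m., n=4, from 2 independent experiments, analysed by one-way ANOVA against vehicle.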

The target is the same in data set [5]. Briefly: Modulation of full length human Nurr1 expressed in PC12 cells co-transfected with RXRalpha and luciferase reporter plasmid harboring NBRE response element assessed as increase in luciferase activity incubated for 18 hrs by luciferase reporter gene assay. As to conditions: PC-12, filed as modulator, dose 0.01-1 µM. The essentials: as §3
Data set [6] shares this target. Description: Modulation of full length human Nurr1 expressed in HEK293T cells co-transfected with RXRalpha and luciferase reporter plasmid harboring NurRE response element assessed as increase in luciferase activity incubated for 18 hrs by luciferase reporter gene assay. The conditions noted are these: filed as modulator, dose 0.01-1 µM. A digest of the protocol: (§4)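 Full-length Nurr1 plasmid, alone (2 μg) or 1 μg plus full-length RXRα (1 μg), cotransfected with 3xNBRE- or 3xNurRE-luciferase reporter (6 μg) using Lipofectamine 2000, 18 h. Cells replated at 10,000/well for 4 h. Four ligand concentrations, or vehicle (water, ethanol or DMSO), added in quadruplicate for 18 h. Luciferase read. Fold change vs vehicle, mean ± s.e.m., one-way ANOVA vs vehicle.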

The target is the same in data set [7]. Briefly: Modulation of full length human Nurr1 expressed in HEK293T cells co-transfected with RXRalpha and luciferase reporter plasmid harboring NBRE response element assessed as increase in luciferase activity incubated for 18 hrs by luciferase reporter gene assay. As to conditions: filed as modulator, dose 0.01-1 µM. The essentials:
as §4

The target is the same in data set [8]. Description: Modulation of full length human Nurr1 expressed in SKNBE(2) cells co-transfected with luciferase reporter plasmid harboring NurRE response element assessed as increase in luciferase activity incubated for 18 hrs by luciferase reporter gene assay. As to conditions: SKNBE2, filed as modulator, dose 0.01-1 µM.
For data set [9] the target is unchanged. Description: Modulation of full length human Nurr1 expressed in SKNBE(2) cells co-transfected with luciferase reporter plasmid harboring NBRE response element assessed as increase in luciferase activity incubated for 18 hrs by luciferase reporter gene assay. As to conditions: SKNBE2, filed as modulator, dose 0.01-1 µM. A digest of the protocol: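 Transfection of SK-N-BE(2)-C cells (1:1 EMEM/F12, 10% FBS, 37°C, 5% CO2) used full-length Nurr1 alone (2 μg, no RXRα) with 3xNBRE- or 3xNurRE-luciferase reporter (6 μg) for 18 h. Cells were replated at 10,000/well for 4 h, then exposed to ligand or vehicle in quadruplicate for 18 h. Luminescence was expressed as fold over vehicle, as mean ± s.e.m. (n=4) from 2 independent experiments, one-way ANOVA against vehicle.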

Data set [10] has the same target. Description: Modulation of full length human Nurr1 expressed in PC12 cells co-transfected with luciferase reporter plasmid harboring NurRE response element assessed as increase in luciferase activity incubated for 18 hrs by luciferase reporter gene assay. The conditions noted are these: PC-12, filed as modulator, dose 0.01-1 µM. A digest of the protocol: (§5)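 Here PC12 cells (FK-12 medium, 15% horse serum, 2.5% FBS, 37°C, 5% CO2) received full-length Nurr1 (2 μg) without RXRα, plus 3xNBRE- or 3xNurRE-luciferase reporter (6 μg), for 18 h. Cells were replated at 10,000/well for 4 h, then treated with ligand or vehicle in quadruplicate for 18 h. Luciferase luminescence was normalized to vehicle-treated cells. Results are mean ± s.e.m. (n=4) from 2 independent experiments, with one-way ANOVA against vehicle.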

The target is the same in data set [11]. Briefly: Modulation of full length human Nurr1 expressed in PC12 cells co-transfected with luciferase reporter plasmid harboring NBRE response element assessed as increase in luciferase activity incubated for 18 hrs by luciferase reporter gene assay. As to conditions: PC-12, filed as modulator, dose 0.01-1 µM. The essentials:
as §5

For data set [12] the target is unchanged. Briefly: Modulation of full length human Nurr1 expressed in HEK293T cells co-transfected with luciferase reporter plasmid harboring NurRE response element assessed as increase in luciferase activity incubated for 18 hrs by luciferase reporter gene assay. The conditions noted are these: filed as modulator, dose 0.01-1 µM. A digest of the protocol: as §4

Data set [13] shares this target. Briefly: Modulation of full length human Nurr1 expressed in HEK293T cells co-transfected with luciferase reporter plasmid harboring NBRE response element assessed as increase in luciferase activity incubated for 18 hrs by luciferase reporter gene assay. The conditions noted are these: filed as modulator, dose 0.01-1 µM. A digest of the protocol:
as §4

The source of these data is ChEMBL document CHEMBL5030505, “Assessment of NR4A Ligands That Directly Bind and Modulate the Orphan Nuclear Receptor Nurr1” (J Med Chem, 2020).

The structures appear in SMILES notation. Active and inactive are the calls of the source. No cut-off for these calls is given here.

On to `O=C(Nc1ccccc1)c1cn2cc(-c3ccccn3)ccc2n1`, for which the Activity result with SK-N-BE(2) was “Non-Toxic”; with PC-12 [1] it was “Non-Toxic”; with HEK-293T, “Non-Toxic”; in data set [3], “Dose-Dependent Effect”; in data set [4] it was “Dose-Dependent Effect”; in data set [5], “Dose-Dependent Effect”. The Activity result in data set [6], in [7], in data set [8], in data set [9], in data set [10] and in [11] was “Dose-Dependent Effect” each time. The Activity result in data set [12] and in data set [13] was “Dose-Dependent Effect” in each case. Moreover, the result with SKNBE2, with HEK293T and in the data set on PC-12 [2] was Active.
